proKLK7 act = proKLK7 zymogen activators, primary screen, biochemical, fluorescence intensity; Kallikrein-7 (Homo sapiens), P49862; purified proKLK7, EDANS-DABCYL substrate fluorescence; 100% is mature enzyme control, 0% vehicle; activation, % at 7 µM; actives 0.9% (n = 370,000); AID 652039, 2013;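 active = activation above the mean of all tested compounds plus 3 SD, computed per campaign excluding outliers beyond control limits, cut at about 13% in these data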
Tn7 DDE FP = inhibitors of Tn7 peptide binding to fibrin DD(E), primary screen, biochemical, fluorescence polarization, human fibrin, Tn7 probe. Fibrinogen beta chain (Homo sapiens), P02675. FP displacement of FITC-Tn7 peptide from fibrin DD(E); 0% = median of compound wells per plate. inhibition, % at 8.3 µM. actives 0.13% (n = 370,000). AID 720508, 2013;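 active = inhibition above the mean of compounds falling within the control limits plus 3 SD of them, cut at about 14% in these data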
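Assay system: Fibrin-DD(E) protein isolated from polymerized human fibrin clots; read-out basis: percent inhibition; medium: Tris/NaCl/CaCl2 buffer, pH 7.8; signal: FP measurement; incubation: 10 min plus 3 h, room temperature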
NRP1-CendR mod = modulators of CendR peptide binding to NRP-1, primary screen, biochemical, fluorescence polarization, uHTS; Neuropilin-1 (Homo sapiens), O14786; actives 0.85% (n = 360,000); inhibition, % at 25 µM; FAM-RPARPAR peptide binding to NRP-1;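 active = inhibition or corrected inhibition above about 18%, plus a signal ratio from 0.5 to 1.5, limit read from the data, passing the limit was not always enough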
Target sequence (O14786 whole entry, looked up): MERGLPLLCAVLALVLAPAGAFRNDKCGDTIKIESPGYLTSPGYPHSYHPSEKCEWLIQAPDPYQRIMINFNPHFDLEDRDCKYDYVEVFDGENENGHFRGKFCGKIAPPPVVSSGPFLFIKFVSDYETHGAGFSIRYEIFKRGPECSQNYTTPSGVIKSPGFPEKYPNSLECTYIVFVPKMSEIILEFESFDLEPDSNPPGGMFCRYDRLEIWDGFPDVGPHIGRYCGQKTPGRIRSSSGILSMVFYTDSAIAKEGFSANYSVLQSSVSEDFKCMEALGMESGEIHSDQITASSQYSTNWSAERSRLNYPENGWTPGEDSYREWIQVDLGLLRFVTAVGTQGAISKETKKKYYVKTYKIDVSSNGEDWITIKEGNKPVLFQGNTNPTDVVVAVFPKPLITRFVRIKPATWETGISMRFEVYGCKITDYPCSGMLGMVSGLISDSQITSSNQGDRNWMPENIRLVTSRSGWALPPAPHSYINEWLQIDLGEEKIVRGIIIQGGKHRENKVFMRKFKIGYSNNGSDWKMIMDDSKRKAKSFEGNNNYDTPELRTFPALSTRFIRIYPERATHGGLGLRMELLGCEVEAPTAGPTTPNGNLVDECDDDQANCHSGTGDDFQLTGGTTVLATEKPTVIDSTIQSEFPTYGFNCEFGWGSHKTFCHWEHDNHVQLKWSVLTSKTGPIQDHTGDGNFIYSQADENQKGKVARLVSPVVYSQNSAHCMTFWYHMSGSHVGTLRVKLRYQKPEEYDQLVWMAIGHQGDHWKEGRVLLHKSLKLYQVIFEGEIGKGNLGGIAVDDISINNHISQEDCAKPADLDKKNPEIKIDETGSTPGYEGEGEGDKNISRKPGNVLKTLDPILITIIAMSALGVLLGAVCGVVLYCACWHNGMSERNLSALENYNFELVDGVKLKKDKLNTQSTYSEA
CRFR2-BP antag = antagonists of CRF-BP/CRF-R2 complex, primary screen, cell-based, HEK293, calcium dye fluorescence, uHTS | CRF-induced calcium fluorescence | inhibition, % at 11.8 µM | actives 0.59% (n = 350,000) | AID 588475, 2011;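 active = inhibition of the ligand-induced calcium signal above about 50% at the single tested concentration, limit read from the data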
Tn6 DDE FP = inhibitors of Tn6 peptide binding to fibrin DD(E), primary screen, biochemical, fluorescence polarization, human fibrin, Tn6 probe; AID 720509, 2013; Fibrin DD(E) TRITC-Tn6 fluorescence polarization displacement; actives 0.21% (n = 370,000); Fibrinogen beta chain (Homo sapiens), P02675; inhibition, % at 8.3 µM;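 active = inhibition above a per-campaign cutoff: mean of compounds within control limits plus 3 SD, cut at about 15% in these data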
CRFR2-BP ag = agonists of CRF-BP/CRF-R2 complex, primary screen, cell-based, HEK293, calcium dye fluorescence, uHTS. CRF-binding protein / CRF receptor 2 complex (human). calcium dye fluorescence (FLIPR); percent of saturating CRF peptide response. activation, % at 13.2 µM. actives 0.46% (n = 350,000). AID 588473, 2011;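 active = activation of at least 50%, plus an integration ratio under a set limit after plate pattern correction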
proKLK7 act conf = proKLK7 zymogen activators, confirmation, biochemical, fluorescence intensity, triplicate; actives 68% (n = 3,200); purified proKLK7, EDANS-DABCYL substrate fluorescence; scaled: vehicle 0, mature enzyme 100; shares compounds with proKLK7 act; activation, % at 7 µM;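 active = activation, as change over the incubation, above the mean of all tested compounds plus 3 SD, cut at about 13% in these data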
EDANS-DABCYL int = EDANS-DABCYL substrate optical interference, artefact control for kallikrein-7 zymogen activator project, biochemical, fluorescence intensity, high throughput; shares compounds with proKLK7 act; no enzyme, 4 h; solvent 0%, active enzyme control 100%; activation, % at 7 µM; actives 80% (n = 3,200);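 active = activation above the all-compound mean plus 3 SD, ignoring values outside control-based bounds, cut at about 4.8% in these data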;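 also: value is the 4 h activation minus the activation read at time zero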
K7 EDANS ctr = EDANS fluorescence interference in dose response, no enzyme; shares compounds with proKLK7 act; EDANS-DABCYL peptide fluorescence interference; EC50, µM; actives 20% (n = 250);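 active = compounds that raise the fluorescence signal in this interference counterscreen, with EC50 at or below 10 µM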;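 also: intact quenched peptide substrate alone read at 355 nm excitation and 520 nm emission; signal is fluorescence gain from T0 to T4 after four hours at room temperature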
Large screens that a line does not name were inactive (follow-up assays come after a bar, where shown). Rows were chosen to be rich in hits. Some 2.9% of all compounds tested hit in one or more screens of this group.

COc1ccc2c(c1)CNC2CS(=O)(=O)NCc1ccc(F)cc1 (stereo not drawn)	none (no result: NRP1-CendR mod, CRFR2-BP antag, CRFR2-BP ag)
CN(CC(=O)Nc1ccc(F)cc1)C(=O)c1cccc(S(=O)(=O)N2CCN(c3ccccc3)CC2)c1	none
CCCn1c(/C=C/c2cc[n+](C)cc2)nc2ccccc21	proKLK7 act 50 | proKLK7 act conf 61 | EDANS-DABCYL int 72
O=C(CCCCCN1C(=O)c2ccccc2C1=O)Oc1ccc2c3c(c(=O)oc2c1)CCC3	proKLK7 act 31 | proKLK7 act conf 215 | EDANS-DABCYL int 146
COc1ccc2cc(CN(CCCN3CCOCC3)Cc3nnnn3C3CCCC3)c(=O)[nH]c2c1	proKLK7 act 16 | proKLK7 act conf inactive | EDANS-DABCYL int inactive
Cc1cccc(OCC(C)CN2CCC(C(O)(c3ccccc3)c3ccccc3)CC2)c1 (stereo not drawn)	none (no result: NRP1-CendR mod, CRFR2-BP antag, CRFR2-BP ag)
NC(=O)c1ccc(-c2ncc(-c3ccccc3)o2)cc1	proKLK7 act 69.2 | proKLK7 act conf 58.6 | EDANS-DABCYL int 62.0
COc1ccc(-n2c(SCC(=O)Nc3ccc4cn[nH]c4c3)nnc2-c2ccccc2)cc1	none (no result: NRP1-CendR mod, CRFR2-BP antag, CRFR2-BP ag)
COc1ccc(-c2c(C)oc3c(CN4CCN(C)CC4)c(O)ccc3c2=O)cc1	proKLK7 act 59 | proKLK7 act conf 40 | EDANS-DABCYL int 50
CO[C@H]([C@H](C)/C=C/N(C)C=O)[C@@H](C)C(=O)CC[C@H](C)[C@H](O)[C@H](C)[C@H]1OC(=O)/C=C/C(C)=C/C[C@H](O)C[C@@H]2C=CC[C@@H](C[C@H](OC)[C@@]3(CO3)[C@@H](OC)C[C@@H](OC)[C@@H]1C)O2	none (no result: proKLK7 act, NRP1-CendR mod, CRFR2-BP antag, CRFR2-BP ag)
C[C@@H]1COc2cc(Br)ccc2S(=O)(=O)N1Cc1cn(Cc2ccc(Cl)cc2)nn1	none (no result: NRP1-CendR mod, CRFR2-BP antag, CRFR2-BP ag)
COc1ccc(C(C(=O)N(C)C2CCCC2)N(Cc2ccc(F)cc2)C(=O)c2csc(N3CCOCC3)n2)cc1OC (stereo not drawn)	none (no result: NRP1-CendR mod, CRFR2-BP antag, CRFR2-BP ag)
CCCc1cc(NCCCO)n2c(nc3ccccc32)c1C#N	proKLK7 act 17 | proKLK7 act conf inactive | EDANS-DABCYL int inactive
CC(Oc1ccccc1Br)C(=O)N1CCc2ccccc21 (stereo not drawn)	none
Cc1ccc2nc(NCC(=O)O)nc(-c3ccccc3)c2c1	proKLK7 act 14 | proKLK7 act conf 28 | EDANS-DABCYL int 15 | K7 EDANS ctr inactive
Nc1ccc(-c2nc3c(Cl)c(N)ccc3[nH]2)cc1	proKLK7 act 70 | proKLK7 act conf 70 | EDANS-DABCYL int 77
CN(C)c1ccc(C=Cc2cnccn2)cc1	none
COc1ccc(NC(=O)CSc2nnc(-c3n[nH]c4c3CCC4)n2N)cc1OC	none (no result: NRP1-CendR mod, CRFR2-BP antag, CRFR2-BP ag)
COc1cccc(CN(C)Cc2cc(=O)oc3cc(O)c(Cl)cc23)c1	proKLK7 act 38 | proKLK7 act conf 28 | EDANS-DABCYL int 37
CCCCc1c(-c2ccccc2OC)ncn1Cc1ccc(C)cc1	none (no result: NRP1-CendR mod, CRFR2-BP antag, CRFR2-BP ag)
C#CCNC(=O)C[C@@H]1C[C@@](CCC(=O)OCC)(C(=O)OCC)C2=CCCCN2C1=O	none (no result: NRP1-CendR mod, CRFR2-BP antag, CRFR2-BP ag)
Cn1nccc1C(=O)Nc1sc2c(c1C(N)=O)CCCC2	none
Cc1nnc(NC(=O)c2ccccc2Oc2ccccc2)s1	none
C=C1CCN([C@@H](CC(C)C)C(=O)NCCCc2ccccc2)S(=O)(=O)c2ccccc21	NRP1-CendR mod 30
COc1cc2c(cc1OC)C(Cc1ccc(O)cc1)N(C)CC2 (stereo not drawn)	proKLK7 act 17 | proKLK7 act conf 68 | EDANS-DABCYL int 90
